Measured values: ChEMBL document CHEMBL1649306, “Arylimidamide DB766, a potential chemotherapeutic candidate for Chagas' disease treatment” (Antimicrob Agents Chemother, 2010)
pIC50: −log10 of the molar value. “And” between values parts separate entries of the source, which are not always exact repeats. Equal values may be shown once. The source made the active and inactive calls. The rule behind the calls is not given here.

Tests used:
Trypanosoma cruzi [1] = test: Selectivity ratio of IC50 for Trypanosoma cruzi Y bloodstream forms to IC50 for Trypanosoma cruzi Y amastigotes; format: functional
Trypanosoma cruzi [2] = test: Antitrypanosomal activity against bloodstream forms of Trypanosoma cruzi Columbian after 24 hrs by light microscopy in presence of 50% mouse blood; format: functional, organism-based
In short: (§1)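 Bloodstream trypomastigotes kept at 4°C for 24 h in freshly isolated 50% mouse blood with serial dilutions (up to 32 μM). Motile live parasites counted in a Neubauer chamber by light microscopy; IC50 calculated as concentration reducing parasite number by 50%.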

Trypanosoma cruzi [3] = test: Antitrypanosomal activity against Trypanosoma cruzi Columbian bloodstream forms infected in C3H mouse assessed as decrease in parasite load in 50 mg/kg/day, po administered 5 days postinfection for 10 consecutive days measured after 120 days; format: functional, organism-based
Mus musculus [4] = test: Toxicity in male Swiss-Webster mouse assessed as weight loss at cumulative dose of 200 mg/kg, ip measured after 48 hrs; format: organism-based; parameters: dose 200 mg/kg, route intraperitoneal; conditions: in vivo
In short: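 Acute toxicity in 8–10-week-old Swiss Webster mice. i.p. injections every 2 h of 5, 15, 30, 50 and 100 mg/kg (cumulative 200 mg/kg) on day 1. Toxic and subtoxic signs inspected on days 2 and 3 per OECD guidelines; outcome read 48 h after injection.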

Trypanosoma cruzi [5] = test: Antitrypanosomal activity against Trypanosoma cruzi 960 epimastigotes after 24 hrs by light microscopy; format: functional, organism-based; conditions: Trypanosoma cruzi, 960, 24 h
In short: (§2)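 Epimastigotes from 5-day exponential cultures, 5 × 10^6 parasites/ml in LIT medium, incubated at 28°C up to 96 h with DB766 0 to 32 μM or Bz 0 to 250 μM. Counted daily in a Neubauer chamber. IC50 averaged from at least three determinations in duplicate.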

Trypanosoma cruzi [6] = test: Antitrypanosomal activity against Trypanosoma cruzi Y infected in Swiss-Webster mouse assessed as decrease in parasite load at 100 mg/kg/day, ip administered 5 days post-infection for 10 consecutive days measured on day 120; format: functional; conditions: route intraperitoneal
In short: (§3)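 Male Swiss mice infected i.p. with 10^4 Y strain bloodstream forms. Given 0.2 ml i.p. at 5 and 8 dpi, or daily for 10 days from 5 dpi; reference drug given by gavage. Parasitemia measured by the Pizzi-Brener method, cumulative mortality checked daily to 120 dpi, n ≥ 6 per group.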

Trypanosoma cruzi [7] = test: Antitrypanosomal activity against Trypanosoma cruzi Y bloodstream forms infected in Swiss mouse cardiomyocytes assessed as parasite crista dilation at 10 ug/ml after 24 hrs by transmission electron microscopy; format: functional, organism-based
Mus musculus [8] = test: Toxicity in male Swiss-Webster mouse assessed as mortality at cumulative dose of 200 mg/kg, ip measured after 48 hrs; format: organism-based; parameters: dose 200 mg/kg, route intraperitoneal; conditions: in vivo
In short: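 Uninfected 8–10-week-old female and male Swiss Webster and C3H/He (H-2k) mice injected i.p. on day 1 every 2 h with escalating doses: 5, 15, 30, 50 and 100 mg/kg (cumulative 20, 50, 100, 200 mg/kg). Toxic and subtoxic signs inspected on days 2–3 per OECD guidelines; tolerated dose set at 48 h.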

Trypanosoma cruzi [9] = test: Antitrypanosomal activity against Trypanosoma cruzi Y bloodstream forms infected in Swiss-Webster mouse assessed as survival rate of mouse at 100 mg/kg/day, ip administered 8 days postinfection measured on day 120; format: functional; conditions: route intraperitoneal
In short: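 Every-other-day i.p. dosing (5 doses, each 48 h apart) of 100 mg/kg/day in male Swiss mice inoculated with 10^4 Y-strain bloodstream trypomastigotes, n ≥ 6 parasitemia-positive animals. Mortality recorded daily up to 120 dpi as cumulative percentage.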

Trypanosoma cruzi [10] = test: Antitrypanosomal activity against Trypanosoma cruzi Y bloodstream forms infected in Swiss-Webster mouse assessed as decrease in parasite load at 25 mg/kg/day, ip administered 5 days postinfection for 10 consecutive days measured after 8 days; format: functional; parameters: scale not given: the % may be the effect or the level left; conditions: route intraperitoneal; in short: as §3
Trypanosoma cruzi [11] = test: Antitrypanosomal activity against Trypanosoma cruzi Columbian bloodstream forms infected in C3H mouse assessed as survival of mouse at 100 mg/kg/day, po administered 5 days postinfection for 10 consecutive days measured after 31 days; format: functional
In short: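 Male C3H/He (H-2k) mice infected i.p. with 5 × 10^3 Colombian-strain bloodstream trypomastigotes; only parasitemia-positive mice grouped (n ≥ 6). DB766 100 mg/kg/day given i.p. (0.1 ml) or by gavage (0.1 ml), daily for 10 treatments. Parasitemia by Pizzi-Brener method; mortality checked daily, expressed as cumulative percentage.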

Trypanosoma cruzi [12] = test: Antitrypanosomal activity against Trypanosoma cruzi Y bloodstream forms infected in Swiss-Webster mouse assessed as survival of mouse at 50 mg/kg/day, ip administered 8 days postinfection measured on day 120; format: functional, organism-based; in short: as §3
Trypanosoma cruzi [13] = test: Antitrypanosomal activity against bloodstream forms of Trypanosoma cruzi YuYu after 24 hrs by light microscopy in presence of 50% mouse blood; format: functional, organism-based; in short: as §1
Trypanosoma cruzi [14] = test: Antitrypanosomal activity against Trypanosoma cruzi Columbian bloodstream forms infected in C3H mouse assessed as decrease in cardiac parasite load at 100 mg/kg/day, ip administered 5 days postinfection for 10 consecutive days measured after 43 days; format: functional; parameters: scale not given: the % may be the effect or the level left; conditions: route intraperitoneal
In short: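 Male C3H/He mice infected i.p. with 5 × 10^3 Colombian strain bloodstream forms, given 100 mg/kg/day i.p. daily for 10 days. At 43 dpi, H&E-stained 3 μm heart sections scored for amastigote nests and infiltrates (>10 mononuclear cells) over at least 100 fields. Three sections each from at least three mice.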

Trypanosoma cruzi [15] = test: Antitrypanosomal activity against Trypanosoma cruzi Columbian bloodstream forms infected in C3H mouse assessed as decrease in parasite load at 25 mg/kg/day, ip administered 5 days postinfection for 10 consecutive days measured after 120 days; format: functional, organism-based
Trypanosoma cruzi [16] = test: Antitrypanosomal activity against Trypanosoma cruzi Columbian bloodstream forms infected in C3H mouse assessed as decrease in parasite load at 50 mg/kg/day, ip p administered 5 days postinfection for 10 consecutive days measured after 120 days; format: functional, organism-based
Mus musculus [17] = test: Toxicity in […](H-2k) mouse assessed as effect on creatine kinase level at 100 mg/kg/day, ip; format: organism-based; parameters: route intraperitoneal; conditions: in vivo
Trypanosoma cruzi [18] = test: Antitrypanosomal activity against Trypanosoma cruzi MS1523 epimastigotes after 24 hrs by light microscopy; format: functional, organism-based; conditions: MS1523, 24 h; in short: as §2
[19] = Cardiotoxicity against Swiss-Webster mouse cardiomyocytes assessed as creatine kinase cardiac isotype level by MTT assay; format: toxicity, Heart, Cardiomyocyte; conditions: read-out: LC50 (the source's name)
In short: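 Embryonic cardiomyocytes from Swiss mice, uninfected, exposed to 0 to 96 μM in DMEM at 37°C. Viability followed by CK-MB released into culture supernatant, alongside light-microscopy checks of morphology and spontaneous contraction; assays at least three times in duplicate.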

Trypanosoma cruzi [20] = test: Antitrypanosomal activity against Trypanosoma cruzi Y bloodstream forms infected in Swiss-Webster mouse assessed as decrease in parasite load at 50 mg/kg/day, ip administered 8 days postinfection measured on day 2; format: functional; parameters: scale not given: the % may be the effect or the level left; conditions: route intraperitoneal
In short: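 Two-day regimen in male Swiss mice infected i.p. with 10^4 Y-strain bloodstream forms: i.p. doses (0.2 ml) at 5 and 8 dpi. Circulating parasites quantified at the 8 dpi peak by Pizzi-Brener method; reduction versus infected untreated mice; n ≥ 6 per group.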

Trypanosoma cruzi [21] = test: Antitrypanosomal activity against Trypanosoma cruzi Y bloodstream forms infected in Swiss-Webster mouse assessed as reduction in parasite-induced weight loss in mouse at 50 mg/kg/day, ip administered 5 days postinfection for 10 consecutive days measured on day 120; format: functional, organism-based
In short: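 Body weight of infected, treated mice followed from 0 to 120 dpi.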

Mus musculus [22] = test: Hepatotoxicity against Swiss-Webster mouse assessed as GPT at 100 mg/kg/day measured after 14 days postinfection; format: toxicity, organism-based; conditions: in vivo, 336 h

For `CC(C)Oc1cc(NC(=N)c2ccccn2)ccc1-c1ccc(-c2ccc(NC(=N)c3ccccn3)cc2OC(C)C)o1`, the Selectivity ratio (Trypanosoma cruzi [1]) was >533 and 714, the pIC50 (Trypanosoma cruzi [2]) was 6.00 and the Activity (Trypanosoma cruzi [3]) was “inactive”. For the same molecule, the Activity (Mus musculus [4]) was 10%, the pIC50 (Trypanosoma cruzi [5]) was 7.05 and the IC90 (Trypanosoma cruzi [5]) was 280 nM. The inhibition in vivo at 100 mg/kg/day (Trypanosoma cruzi [6]) was greater than 98%, the Activity (Trypanosoma cruzi [7]) was “Active” and the Activity (Mus musculus [8]) was “Non-toxic”. It also gave an Activity (Trypanosoma cruzi [9]) of 60%, an Activity (Trypanosoma cruzi [10]) of 88% and an Activity (Trypanosoma cruzi [11]) of 100%. The Activity (Trypanosoma cruzi [12]) was “Active”, the pIC50 (Trypanosoma cruzi [13]) was 6.09 and the Activity (Trypanosoma cruzi [14]) was 95%. For the same molecule, the Activity (Trypanosoma cruzi [15]) was “Active”, the Activity (Trypanosoma cruzi [16]) was “Active” and the Activity (Mus musculus [17]) was “Non-toxic”. It also gave a pIC50 (Trypanosoma cruzi [18]) of 6.77, an IC90 (Trypanosoma cruzi [18]) of 410 nM and a CC50 [19] greater than 10600 nM. For the same molecule, the Activity (Trypanosoma cruzi [20]) was 88%, the Activity (Trypanosoma cruzi [21]) was “inactive” and the Activity (Mus musculus [22]) was “Non-toxic”.
